{
  "source": "ChEMBL document CHEMBL4257493",
  "about": "“Discovery of 7-hydroxyaporphines as conformationally restricted ligands for beta-1 and beta-2 adrenergic receptors” (Medchemcomm, 2018)",
  "key": {"[1]": {"target": "T1, Beta-2 adrenergic receptor (Homo sapiens, UniProt P07550)", "experiment": "Displacement of [3H]-CGP-12177 from human beta2-adrenergic receptor"}, "[2]": {"target": "T2, Beta-3 adrenergic receptor (Homo sapiens, UniProt P13945)", "experiment": "Displacement of [3H]-CGP-12177 from human beta3-adrenergic receptor"}, "[3]": {"target": "5-hydroxytryptamine receptor 1A (Homo sapiens, UniProt P08908)", "experiment": "Binding affinity to 5-HT1A receptor (unknown origin) assessed as inhibition of radioligand binding by radioligand competition binding assay"}, "[4]": {"target": "T3, 5-hydroxytryptamine receptor 1B (Homo sapiens, UniProt P28222)", "experiment": "Binding affinity to 5-HT1B receptor (unknown origin) assessed as inhibition of radioligand binding by radioligand competition binding assay"}, "[5]": {"target": "T4, 5-hydroxytryptamine receptor 1D (Homo sapiens, UniProt P28221)", "experiment": "Binding affinity to 5-HT1D receptor (unknown origin) assessed as inhibition of radioligand binding by radioligand competition binding assay"}, "[6]": {"target": "T5, 5-hydroxytryptamine receptor 7 (Homo sapiens, UniProt P34969)", "experiment": "Binding affinity to 5-HT7 receptor (unknown origin) assessed as inhibition of radioligand binding by radioligand competition binding assay"}, "[7]": {"target": "Alpha-2A adrenergic receptor (Homo sapiens, UniProt P08913)", "experiment": "Binding affinity to andrenergic alpha2A receptor (unknown origin) assessed as inhibition of radioligand binding by radioligand competition binding assay"}, "[8]": {"target": "Alpha-2B adrenergic receptor (Homo sapiens, UniProt P18089)", "experiment": "Binding affinity to andrenergic alpha2B receptor (unknown origin) assessed as inhibition of radioligand binding by radioligand competition binding assay"}, "[9]": {"target": "T1, Beta-2 adrenergic receptor", "experiment": "Binding affinity to andrenergic beta2 receptor (unknown origin) assessed as inhibition of radioligand binding by radioligand competition binding assay"}, "[10]": {"target": "T2, Beta-3 adrenergic receptor", "experiment": "Binding affinity to andrenergic beta3 receptor (unknown origin) assessed as inhibition of radioligand binding by radioligand competition binding assay"}, "[11]": {"target": "Beta-1 adrenergic receptor (Homo sapiens, UniProt P08588)", "experiment": "Agonist activity at human beta1-adrenergic receptor expressed in CHO-K1 cells assessed as induction of cAMP accumulation after 15 mins by HTRF assay", "type": "functional, cell-based", "procedure,_shortened": "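cAMP accumulation in human β1-expressing CHO-K1 cells, quantified by HTRF. Vehicle 0.40% DMSO. Incubation 15 minutes at 37°C in HBSS with 5 mM HEPES, 0.1% BSA and 100 μM IBMX, pH 7.4. Run by a contract screening service.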"}, "[12]": {"target": "T1, Beta-2 adrenergic receptor", "experiment": "Agonist activity at human beta2-adrenergic receptor expressed in CHO-K1 cells assessed as increase in cAMP accumulation after 20 mins by HTRF assay", "type": "functional, cell-based", "procedure,_shortened": "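Human β2 receptor expressed in CHO cells; cAMP accumulation read out by HTRF. Vehicle 0.40% DMSO. Incubated 20 minutes at 37°C in HBSS, 5 mM HEPES, 0.1% BSA, 100 μM IBMX, pH 7.4. Performed by a contract screening service.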"}, "[13]": {"target": "T3, 5-hydroxytryptamine receptor 1B", "experiment": "Binding affinity to 5-HT1B receptor (unknown origin) assessed as inhibition of radioligand binding at 10 uM by radioligand competition binding assay"}, "[14]": {"target": "T4, 5-hydroxytryptamine receptor 1D", "experiment": "Binding affinity to 5-HT1D receptor (unknown origin) assessed as inhibition of radioligand binding at 10 uM by radioligand competition binding assay"}, "[15]": {"target": "5-hydroxytryptamine receptor 6 (Homo sapiens, UniProt P50406)", "experiment": "Binding affinity to 5-HT6 receptor (unknown origin) assessed as inhibition of radioligand binding at 10 uM by radioligand competition binding assay"}, "[16]": {"target": "T5, 5-hydroxytryptamine receptor 7", "experiment": "Binding affinity to 5-HT7 receptor (unknown origin) assessed as inhibition of radioligand binding at 10 uM by radioligand competition binding assay"}, "[17]": {"target": "T1, Beta-2 adrenergic receptor", "experiment": "Binding affinity to andrenergic beta2 receptor (unknown origin) assessed as inhibition of radioligand binding at 10 uM by radioligand competition binding assay"}, "[18]": {"target": "Sodium-dependent serotonin transporter (Homo sapiens) (UniProt P31645)", "experiment": "Binding affinity to SERT (unknown origin) assessed as inhibition of radioligand binding by radioligand competition binding assay", "settings": "concentration not given here"}, "[19]": {"target": "Sodium-dependent noradrenaline transporter (Homo sapiens) (UniProt P23975)", "experiment": "Binding affinity to NET (unknown origin) assessed as inhibition of radioligand binding by radioligand competition binding assay", "settings": "concentration not given here"}, "[20]": {"target": "Kappa-type opioid receptor (Homo sapiens) (UniProt P41145)", "experiment": "Binding affinity to KOR (unknown origin) assessed as inhibition of radioligand binding by radioligand competition binding assay", "settings": "concentration not given here"}, "Homo sapiens": {"species_on_record": "Homo sapiens", "experiment": "Binding affinity to sigma2 receptor (unknown origin) assessed as inhibition of radioligand binding by radioligand competition binding assay", "settings": "concentration not given here"}, "[21]": {"target": "Muscarinic acetylcholine receptor M5 (Homo sapiens) (UniProt P08912)", "experiment": "Binding affinity to muscarinic M5 receptor (unknown origin) assessed as inhibition of radioligand binding by radioligand competition binding assay", "settings": "concentration not given here"}, "[22]": {"target": "Muscarinic acetylcholine receptor M3 (Homo sapiens) (UniProt P20309)", "experiment": "Binding affinity to muscarinic M3 receptor (unknown origin) assessed as inhibition of radioligand binding by radioligand competition binding assay", "settings": "concentration not given here"}, "[23]": {"target": "Muscarinic acetylcholine receptor M4 (Homo sapiens) (UniProt P08173)", "experiment": "Binding affinity to muscarinic M4 receptor (unknown origin) assessed as inhibition of radioligand binding by radioligand competition binding assay", "settings": "concentration not given here"}, "[24]": {"target": "Histamine H2 receptor (Homo sapiens) (UniProt P25021)", "experiment": "Binding affinity to histamine H2 receptor (unknown origin) assessed as inhibition of radioligand binding by radioligand competition binding assay", "settings": "concentration not given here"}, "[25]": {"target": "Histamine H3 receptor (Homo sapiens) (UniProt Q9Y5N1)", "experiment": "Binding affinity to histamine H3 receptor (unknown origin) assessed as inhibition of radioligand binding by radioligand competition binding assay", "settings": "concentration not given here"}, "[26]": {"target": "Histamine H4 receptor (Homo sapiens) (UniProt Q9H3N8)", "experiment": "Binding affinity to histamine H4 receptor (unknown origin) assessed as inhibition of radioligand binding by radioligand competition binding assay", "settings": "concentration not given here"}, "[27]": {"target": "D(1B) dopamine receptor (Homo sapiens) (UniProt P21918)", "experiment": "Binding affinity to dopamine D5 receptor (unknown origin) assessed as inhibition of radioligand binding by radioligand competition binding assay", "settings": "concentration not given here"}, "[28]": {"target": "D(1A) dopamine receptor (Homo sapiens) (UniProt P21728)", "experiment": "Binding affinity to dopamine D1 receptor (unknown origin) assessed as inhibition of radioligand binding by radioligand competition binding assay", "settings": "concentration not given here"}, "[29]": {"target": "Alpha-2C adrenergic receptor (Homo sapiens) (UniProt P18825)", "experiment": "Binding affinity to andrenergic alpha2C receptor (unknown origin) assessed as inhibition of radioligand binding by radioligand competition binding assay", "settings": "concentration not given here"}, "[30]": {"target": "Alpha-1B adrenergic receptor (Homo sapiens) (UniProt P35368)", "experiment": "Binding affinity to andrenergic alpha1B receptor (unknown origin) assessed as inhibition of radioligand binding by radioligand competition binding assay", "settings": "concentration not given here"}, "[31]": {"target": "5-hydroxytryptamine receptor 1E (Homo sapiens) (UniProt P28566)", "experiment": "Binding affinity to 5-HT1E receptor (unknown origin) assessed as inhibition of radioligand binding by radioligand competition binding assay", "settings": "concentration not given here"}},
  "note": "Activity calls are given as the source filed them. The rule behind the calls is not given here.",
  "data": [
    {"molecule": "COc1cc2c3c(c1OC)-c1ccccc1[C@@H](O)[C@@H]3NCC2", "values": [
      {"measurement": "IC50", "setting": "[1]", "result": 1.4, "unit": "nM"},
      {"measurement": "IC50", "setting": "[2]", "result": 240, "unit": "nM"},
      {"measurement": "Ki", "setting": "[3]", "result": 71, "unit": "nM"},
      {"measurement": "Ki", "setting": "[4]", "result": 1210, "unit": "nM"},
      {"measurement": "Ki", "setting": "[5]", "result": 857, "unit": "nM"},
      {"measurement": "Ki", "setting": "[6]", "result": 120, "unit": "nM"},
      {"measurement": "Ki", "setting": "[7]", "result": 1150, "unit": "nM"},
      {"measurement": "Ki", "setting": "[8]", "result": 571, "unit": "nM"},
      {"measurement": "Ki", "setting": "[9]", "result": 13, "unit": "nM"},
      {"measurement": "Ki", "setting": "[10]", "result": 308, "unit": "nM"},
      {"measurement": "Activity", "setting": "[11]", "result": "inactive"},
      {"measurement": "Activity", "setting": "[12]", "result": "inactive"},
      {"measurement": "inhibition", "setting": "[13]", "result": "> 50", "unit": "%"},
      {"measurement": "inhibition", "setting": "[14]", "result": "> 50", "unit": "%"},
      {"measurement": "inhibition", "setting": "[15]", "result": "> 50", "unit": "%"},
      {"measurement": "inhibition", "setting": "[16]", "result": "> 50", "unit": "%"},
      {"measurement": "inhibition", "setting": "[17]", "result": "> 50", "unit": "%"},
      {"measurement": "inhibition", "setting": "[18]", "result": "< 50", "unit": "%"},
      {"measurement": "inhibition", "setting": "[19]", "result": "< 50", "unit": "%"},
      {"measurement": "inhibition", "setting": "[20]", "result": "< 50", "unit": "%"},
      {"measurement": "inhibition", "setting": "Homo sapiens", "result": "< 50", "unit": "%"},
      {"measurement": "inhibition", "setting": "[21]", "result": "< 50", "unit": "%"},
      {"measurement": "inhibition", "setting": "[22]", "result": "< 50", "unit": "%"},
      {"measurement": "inhibition", "setting": "[23]", "result": "< 50", "unit": "%"},
      {"measurement": "inhibition", "setting": "[24]", "result": "< 50", "unit": "%"},
      {"measurement": "inhibition", "setting": "[25]", "result": "< 50", "unit": "%"},
      {"measurement": "inhibition", "setting": "[26]", "result": "< 50", "unit": "%"},
      {"measurement": "inhibition", "setting": "[27]", "result": "< 50", "unit": "%"},
      {"measurement": "inhibition", "setting": "[28]", "result": "< 50", "unit": "%"},
      {"measurement": "inhibition", "setting": "[29]", "result": "< 50", "unit": "%"},
      {"measurement": "inhibition", "setting": "[30]", "result": "< 50", "unit": "%"},
      {"measurement": "inhibition", "setting": "[31]", "result": "< 50", "unit": "%"}
    ]}
  ]
}
